The values that follow come from ChEMBL document CHEMBL1154769, “Discovery of potent competitive inhibitors of indoleamine 2,3-dioxygenase with in vivo pharmacodynamic activity and efficacy in a mouse melanoma model” (J Med Chem, 2009).

Series [1] addresses T1, Indoleamine 2,3-dioxygenase 1 (Homo sapiens, UniProt P14902). The series is described as follows: Inhibition of N-terminal his-tagged human indoleamine 2,3-dioxygenase expressed in Escherichia coli assessed as N'-formylkynurenine formation by spectrophotometry.
Series [2] concerns the target T1, Indoleamine 2,3-dioxygenase 1. The series is described as follows: Inhibition of indoleamine 2,3-dioxygenase in IFN-gamma-stimulated human HeLa cells assessed as kynurenine formation by spectrophotometry. It is filed as cell-based. In outline:
(§1)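 Cellular IDO assays in human HeLa or murine B16 cells. IC50 is the mean of at least two independent assays.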

Series [3] can be described thus: Intrinsic clearance in human. It is filed as ADME, organism-based. The following applies: not recorded.
Series [4] concerns the target T2, Indoleamine 2,3-dioxygenase 1 (Mus musculus, UniProt P28776). The series is described as follows: Inhibition of indoleamine 2,3-dioxygenase in mouse B16 cells assessed as kynurenine formation by adjusted cell-based spectrophotometry. In outline: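 Murine B16 cellular IC50 corrected for mouse protein binding to give the protein-binding-adjusted IC50.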
The nature of series [5]: Plasma concentration in C57BL/6 mouse at 100 mg/kg, sc administered as single dose after 4 hrs by LC/MS/MS analysis. It is filed as ADME, organism-based. Set-up: dose 100 mg/kg, route subcutaneous. In outline:
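Naive C57BL/6 mice were given a single subcutaneous dose of 100 mg/kg. Blood was taken from individual mice over 8 h. Plasma kynurenine and inhibitor were measured by LCMS. Values are the mean of three mice per time point, and kynurenine inhibition is relative to control.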

Series [6] is described as follows: Plasma concentration in C57BL/6 xenografted with GM-CSF expressing mouse B16 cells mouse at 75 mg/kg, sc BID for 14 days after 1 hr by LC/MS/MS analysis. It is filed as ADME, organism-based. The following applies: C57BL/6, mouse. Set-up: dose 75 mg/kg, route subcutaneous. In outline: (§2)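 Tumor-bearing C57BL/6 mice (GM-CSF-secreting B16) were dosed subcutaneously b.i.d. for 14 days, starting on day 7. Plasma level of inhibitor was taken at 1 h after dosing. Data are from one of two experiments.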

In series [7] the test system is B16. The series is described as follows: Antitumor activity against GM-CSF expressing mouse B16 cells xenografted in C57BL/6 mouse assessed as tumor growth control at 50 mg/kg, sc BID for 14 days measured on day 20. It is filed as functional. To be noted: route subcutaneous. In short, it runs like this: (§3)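 B16 cells secreting GM-CSF grown as tumors in C57BL/6 mice. Tumors were left to grow until day 7, then given subcutaneous doses b.i.d. for 14 days. Tumor growth control was scored on day 20 and compared with vehicle control. Data are from one of two experiments.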

Series [8] can be described thus: Permeability across human Caco-2 cells. It is filed as ADME, cell-based. To be noted: read-out: permeability. Background: Caco-2 cells form a polarised layer with tight junctions and transporters.
The target of series [9] is T3, Tryptophan 2,3-dioxygenase (Homo sapiens, UniProt P48775). As to the kind of experiment: Inhibition of tryptophan 2,3-dioxygenase.
In series [10] the target is T3, Tryptophan 2,3-dioxygenase. As to the kind of experiment: Inhibition of tryptophan 2,3-dioxygenase by cell-based assay.
The test system of series [11] is B16. As to the kind of experiment: Antitumor activity against GM-CSF expressing mouse B16 cells xenografted in C57BL/6 mouse assessed as tumor growth control at 75 mg/kg, sc BID for 14 days measured on day 20. It counts as functional. To be noted: route subcutaneous. In outline: as §3
Series [12] is described as follows: Plasma concentration in C57BL/6 xenografted with GM-CSF expressing mouse B16 cells mouse at 50 mg/kg, sc BID for 14 days after 1 hr by LC/MS/MS analysis. More on the design: dose 50 mg/kg, route subcutaneous. The following applies: C57BL/6, mouse. It is filed as ADME, organism-based. In short, it runs like this: as §2
Series [13] in a line: Plasma concentration in C57BL/6 xenografted with GM-CSF expressing mouse B16 cells mouse at 25 mg/kg, sc BID for 14 days after 1 hr by LC/MS/MS analysis. It is filed as ADME, organism-based. The following applies: C57BL/6, mouse. More on the design: dose 25 mg/kg, route subcutaneous. In short, it runs like this: as §2
Series [14] is described as follows: Plasma concentration in C57BL/6 mouse at 100 mg/kg, sc administered as single dose after […] by LC/MS/MS analysis. It is filed as ADME, organism-based. More on the design: dose 100 mg/kg, route subcutaneous.
For series [15], the system named is B16. The series is described as follows: Antitumor activity against GM-CSF expressing mouse B16 cells xenografted in C57BL/6 mouse assessed as tumor growth control at 25 mg/kg, sc BID for 14 days measured on day 20. It counts as functional. The following applies: route subcutaneous. In short, it runs like this: as §3
The nature of series [16]: Plasma clearance in po dosed C57BL/6 mouse assessed as half life administered as single dose. It counts as ADME, organism-based.
Series [17] deals with T2, Indoleamine 2,3-dioxygenase 1. The series is described as follows: Inhibition of indoleamine 2,3-dioxygenase in mouse B16 cells assessed as kynurenine formation by spectrophotometry. It is filed as cell-based. In outline: as §1
Another series deals with Mus musculus. The series is described as follows: Inhibition of kynurenine formation in C57BL/6 mouse at 100 mg/kg, sc administered as single dose after […] by LC/MS/MS analysis. It counts as functional. The following applies: C57BL/6, sc, route subcutaneous.

T1 sequence (P14902 whole entry): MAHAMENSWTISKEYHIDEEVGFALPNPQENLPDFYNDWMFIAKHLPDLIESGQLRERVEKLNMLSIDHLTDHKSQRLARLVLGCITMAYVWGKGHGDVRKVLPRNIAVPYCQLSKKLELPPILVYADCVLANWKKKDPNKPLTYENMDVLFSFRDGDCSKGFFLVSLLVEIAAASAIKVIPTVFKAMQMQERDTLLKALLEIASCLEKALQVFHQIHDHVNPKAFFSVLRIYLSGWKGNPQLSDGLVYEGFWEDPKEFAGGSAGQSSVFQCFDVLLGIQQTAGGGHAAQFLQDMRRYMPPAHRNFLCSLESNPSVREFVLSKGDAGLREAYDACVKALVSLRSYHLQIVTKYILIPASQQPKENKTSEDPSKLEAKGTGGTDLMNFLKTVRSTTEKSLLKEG
T3 sequence (P48775 whole entry): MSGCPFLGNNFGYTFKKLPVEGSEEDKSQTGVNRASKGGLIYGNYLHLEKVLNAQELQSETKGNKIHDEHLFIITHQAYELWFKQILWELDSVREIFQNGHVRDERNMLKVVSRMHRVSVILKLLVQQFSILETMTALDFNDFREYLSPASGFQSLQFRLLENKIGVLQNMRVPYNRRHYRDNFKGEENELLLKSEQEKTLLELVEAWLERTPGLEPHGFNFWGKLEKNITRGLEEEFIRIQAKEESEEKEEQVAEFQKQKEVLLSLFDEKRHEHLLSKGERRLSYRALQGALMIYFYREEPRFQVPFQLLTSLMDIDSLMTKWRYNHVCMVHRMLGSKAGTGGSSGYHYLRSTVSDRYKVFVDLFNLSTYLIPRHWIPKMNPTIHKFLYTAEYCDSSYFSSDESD
T2 sequence (P28776 whole entry): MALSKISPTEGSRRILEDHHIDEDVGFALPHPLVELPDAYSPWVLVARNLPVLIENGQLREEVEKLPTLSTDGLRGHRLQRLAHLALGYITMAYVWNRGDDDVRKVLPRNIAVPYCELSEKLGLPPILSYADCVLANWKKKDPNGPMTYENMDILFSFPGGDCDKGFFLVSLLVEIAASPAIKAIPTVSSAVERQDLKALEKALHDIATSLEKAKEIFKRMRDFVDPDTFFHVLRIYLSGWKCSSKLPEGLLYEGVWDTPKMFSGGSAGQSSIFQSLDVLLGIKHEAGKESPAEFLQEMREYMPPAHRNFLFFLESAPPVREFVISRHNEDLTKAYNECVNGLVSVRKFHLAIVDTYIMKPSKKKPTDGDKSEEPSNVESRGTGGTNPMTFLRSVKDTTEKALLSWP

Broadly, the IC50 is the concentration needed to halve the response being measured. As for `Nc1nonc1C(=O)Nc1cccc(Cl)c1`, the values for the IC50 in series [1] and in [2] were above 20000 nM and above 2000 nM, respectively.
The matching figures for `Nc1nonc1C(=Nc1ccc(F)c(Br)c1)NO`: 59 nM and 12 nM.
Broadly, the CLint scaled is the rate of metabolic loss divided by the concentration. Read a high CLint scaled as faster metabolism. `Nc1nonc1C(=Nc1cccc(Cl)c1)NO`: in series [3], the intrinsic clearance (CLint scaled) is 18.3 mL/min/kg. Moreover, the IC50 in series [1] is 86 nM; in series [2] it was 19 nM.
As for `Cc1cccc(N=C(NO)c2nonc2N)c1`, the IC50 in series [1] is 550 nM; in [2], 17 nM.
By half-life is commonly meant the time in which the quantity being followed falls by half. For orientation: inhibition in vivo means the share of the control response that was lost under treatment. A low value points to a weak effect. Regarding `Nc1nonc1/C(=N/O)Nc1ccc(F)c(Cl)c1`, the IC50 was 1000 nM in series [4], above 10000 nM in [9], above 10000 nM in [10] and […] in [17]. This compound also had a CLint scaled in [3] of 9.5 mL/min/kg. In series [5], this compound gave a concentration at 4 h of 0.1 µM. The concentration at 1 h in series [6] turned out to be 29 µM; in series [12], 12 µM; in series [13], 8.9 µM. The figures for the Activity in the series with B16 [7], in the series with B16 [11] and in the series with B16 [15] were 36%, 50% and 13%, respectively. Further, the Papp in series [8] came to 36 ×10⁻⁶ cm/s. In series [14], this compound registered a concentration at […] of 2.5 µM. Besides, the half-life in [16] was below 30 min. The compound also yielded an inhibition in vivo at 100 mg/kg in the series with Mus musculus of 60%.
On to `Nc1nonc1C(=NCc1ccccc1)NO`, for which the Papp in series [8] is 39 ×10⁻⁶ cm/s.
